Reference: ChEMBL document CHEMBL5724801, “EUbOPEN Chemogenomics Library - Multiplex” (2024)
Values joined by “and” are separate entries in the source; they are usually repeats but may differ in a detail not shown here. Equal values may be shown once.

System: HEK-293T
Assay: Multiplex assay against HEK293T
Type: toxicity, cell-based
Conditions: human
Outline: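 Values for tubulin, mitochondrial-mass and membrane-permeability phenotypes are per cents of cells with healthy nuclei. These cells were identified by CellPathfinder machine-learning gating of live cells that had been stained at seeding with Hoechst33342, BioTracker Green Microtubule Cytoskeleton Dye, MitoTracker Red and Annexin V Alexa Fluor 680 and imaged on a CQ1 microscope at 37°C and 5% CO2 after compound addition. The gating first set Hoechst high-intensity objects apart from normal cells, then split normal cells into healthy, pyknosed or fragmented nuclei, and pyknosed cells into mitotic or apoptotic.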

[1] = 12 h, 1 µM, compound concentration 1 uM
[2] = 12 h, 10 µM, compound concentration 10 uM
[3] = 24 h, 1 µM, compound concentration 1 uM
[4] = 24 h, 10 µM, compound concentration 10 uM
[5] = 48 h, 1 µM, compound concentration 1 uM
[6] = 48 h, 10 µM, compound concentration 10 uM

With `COCCCN1CCC(NC(=O)c2cc(Cl)c(N)c3c2OCC3)CC1` [PRUCALOPRIDE] the “Population Apoptotic (%)” value [1] was 22% and 31%, the “Population Fragmented Nuclei (%)” value [1] was 10% and 4% and the “Population Healthy Nuclei (%)” value [1] was 80% and 82%. For the same compound, the “Population Hoechst High Intensity Objects (%)” value [1] was 8% and 7%, the “Population Membrane Permeable-Phenotype (%)” value [1] was 0% and the “Population Mitochondria Different-Phenotype (%)” value [1] was 36% and 59%. For the same compound, the “Population Mitotic Cells (%)” value [1] was 77% and 68%, the “Population Normal (%)” value [1] was 91% and 92% and the “Population Pyknosed Nuclei (%)” value [1] was 9% and 12%. The “Population Tubulin-Different-Phenotype (%)” value [1] was 21% and 16%, the “Total Cell Count” value [1] was 416 and 397 and the “Population Apoptotic (%)” value [2] was 37% and 56%. The “Population Fragmented Nuclei (%)” value [2] was 8% and 10%, the “Population Healthy Nuclei (%)” value [2] was 74% and 72% and the “Population Hoechst High Intensity Objects (%)” value [2] was 4% and 10%. For the same compound, the “Population Membrane Permeable-Phenotype (%)” value [2] was 0%, the “Population Mitochondria Different-Phenotype (%)” value [2] was 59% and 75% and the “Population Mitotic Cells (%)” value [2] was 62% and 43%. The “Population Normal (%)” value [2] was 95% and 89%, the “Population Pyknosed Nuclei (%)” value [2] was 17% and the “Population Tubulin-Different-Phenotype (%)” value [2] was 43% and 35%. For the same compound, the “Total Cell Count” value [2] was 421 and 261, the “Population Apoptotic (%)” value [3] was 20% and 28% and the “Population Fragmented Nuclei (%)” value [3] was 11% and 8%. The “Population Healthy Nuclei (%)” value [3] was 78% and 84%, the “Population Hoechst High Intensity Objects (%)” value [3] was 5% and 4% and the “Population Membrane Permeable-Phenotype (%)” value [3] was 1% and 0%. For the same compound, the “Population Mitochondria Different-Phenotype (%)” value [3] was 18% and 39%, the “Population Mitotic Cells (%)” value [3] was 79% and 71% and the “Population Normal (%)” value [3] was 94% and 95%. The “Population Pyknosed Nuclei (%)” value [3] was 10% and 6%, the “Population Tubulin-Different-Phenotype (%)” value [3] was 14% and 10% and the “Total Cell Count” value [3] was 590 and 546. The “Population Apoptotic (%)” value [4] was 28% and 50%, the “Population Fragmented Nuclei (%)” value [4] was 8% and 13% and the “Population Healthy Nuclei (%)” value [4] was 77% and 73%. For the same compound, the “Population Hoechst High Intensity Objects (%)” value [4] was 4% and 9%, the “Population Membrane Permeable-Phenotype (%)” value [4] was 0% and the “Population Mitochondria Different-Phenotype (%)” value [4] was 48% and 51%. For the same compound, the “Population Mitotic Cells (%)” value [4] was 71% and 50%, the “Population Normal (%)” value [4] was 95% and 90% and the “Population Pyknosed Nuclei (%)” value [4] was 13% and 12%. The “Population Tubulin-Different-Phenotype (%)” value [4] was 32% and 25%, the “Total Cell Count” value [4] was 531 and 341 and the “Population Apoptotic (%)” value [5] was 24% and 21%. The “Population Fragmented Nuclei (%)” value [5] was 15% and 11%, the “Population Healthy Nuclei (%)” value [5] was 76% and 81% and the “Population Hoechst High Intensity Objects (%)” value [5] was 2% and 1%. For the same compound, the “Population Membrane Permeable-Phenotype (%)” value [5] was 1% and 0%, the “Population Mitochondria Different-Phenotype (%)” value [5] was 16% and 15% and the “Population Mitotic Cells (%)” value [5] was 75% and 78%. The “Population Normal (%)” value [5] was 97% and 98%, the “Population Pyknosed Nuclei (%)” value [5] was 7% and 6% and the “Population Tubulin-Different-Phenotype (%)” value [5] was 11% and 9%. The “Total Cell Count” value [5] was 1001 and 832, the “Population Apoptotic (%)” value [6] was 20% and 35% and the “Population Fragmented Nuclei (%)” value [6] was 16%. For the same compound, the “Population Healthy Nuclei (%)” value [6] was 77% and 75%, the “Population Hoechst High Intensity Objects (%)” value [6] was 1% and 3% and the “Population Membrane Permeable-Phenotype (%)” value [6] was 1% and 0%. The “Population Mitochondria Different-Phenotype (%)” value [6] was 32% and 31%, the “Population Mitotic Cells (%)” value [6] was 79% and 64% and the “Population Normal (%)” value [6] was 98% and 96%. For the same compound, the “Population Pyknosed Nuclei (%)” value [6] was 6% and 7%, the “Population Tubulin-Different-Phenotype (%)” value [6] was 16% and 15% and the “Total Cell Count” value [6] was 772 and 528.
For `c1ccc2nc(N3CCNCC3)ccc2c1` [QUIPAZINE], the “Population Apoptotic (%)” value [1] was 6.35% and 5.69%, the “Population Fragmented Nuclei (%)” value [1] was 1.8% and 5.66% and the “Population Healthy Nuclei (%)” value [1] was 49.61% and 16.98%. The “Population Hoechst High Intensity Objects (%)” value [1] was 0%, the “Population Membrane Permeable-Phenotype (%)” value [1] was 0.52% and 0% and the “Population Mitochondria Different-Phenotype (%)” value [1] was 33.16% and 11.11%. For the same compound, the “Population Mitotic Cells (%)” value [1] was 93.65% and 94.31%, the “Population Normal (%)” value [1] was 100% and the “Population Pyknosed Nuclei (%)” value [1] was 48.59% and 77.36%. For the same compound, the “Total Cell Count” value [1] was 389 and 159, the “Population Apoptotic (%)” value [2] was 10.22% and 12.62% and the “Population Fragmented Nuclei (%)” value [2] was 1.36% and 2.36%. The “Population Hoechst High Intensity Objects (%)” value [2] was 0.68% and 0%, the “Population Membrane Permeable-Phenotype (%)” value [2] was 0.65% and 4.76% and the “Population Mitochondria Different-Phenotype (%)” value [2] was 23.53% and 19.05%. The “Population Mitotic Cells (%)” value [2] was 89.78% and 87.38%, the “Population Normal (%)” value [2] was 99.32% and 100% and the “Population Pyknosed Nuclei (%)” value [2] was 46.6% and 81.1%. The “Total Cell Count” value [2] was 296 and 127, the “Population Apoptotic (%)” value [3] was 10.39% and 10% and the “Population Fragmented Nuclei (%)” value [3] was 1.31% and 1.74%. The “Population Healthy Nuclei (%)” value [3] was 73.44% and 34.3%, the “Population Hoechst High Intensity Objects (%)” value [3] was 0% and the “Population Membrane Permeable-Phenotype (%)” value [3] was 2.9% and 0%. The “Population Mitochondria Different-Phenotype (%)” value [3] was 14.29% and 11.86%, the “Population Mitotic Cells (%)” value [3] was 89.61% and 90% and the “Population Normal (%)” value [3] was 100%. The “Population Pyknosed Nuclei (%)” value [3] was 25.25% and 63.95%, the “Population Tubulin-Different-Phenotype (%)” value [3] was 16.29% and 6.78% and the “Population Apoptotic (%)” value [4] was 18.49% and 17.05%. The “Population Fragmented Nuclei (%)” value [4] was 1.63% and 1.53%, the “Population Healthy Nuclei (%)” value [4] was 74.08% and 31.3% and the “Population Hoechst High Intensity Objects (%)” value [4] was 0.41% and 0%. For the same compound, the “Population Membrane Permeable-Phenotype (%)” value [4] was 1.1% and 0%, the “Population Mitochondria Different-Phenotype (%)” value [4] was 15.98% and 14.63% and the “Population Mitotic Cells (%)” value [4] was 81.51% and 82.95%. For the same compound, the “Population Normal (%)” value [4] was 99.59% and 100%, the “Population Pyknosed Nuclei (%)” value [4] was 24.29% and 67.18% and the “Population Tubulin-Different-Phenotype (%)” value [4] was 15.98% and 9.76%. The “Population Fragmented Nuclei (%)” value [5] was 2.36% and 0.5%, the “Population Healthy Nuclei (%)” value [5] was 83.55% and 65% and the “Population Hoechst High Intensity Objects (%)” value [5] was 0.15% and 0%. The “Population Membrane Permeable-Phenotype (%)” value [5] was 6.88% and 1.54%, the “Population Mitochondria Different-Phenotype (%)” value [5] was 14.83% and 16.15% and the “Population Mitotic Cells (%)” value [5] was 95.81% and 81.16%. The “Population Normal (%)” value [5] was 99.85% and 100%, the “Population Pyknosed Nuclei (%)” value [5] was 14.09% and 34.5% and the “Population Apoptotic (%)” value [6] was 13.64% and 6.25%. The “Population Fragmented Nuclei (%)” value [6] was 3.18% and 1.42%, the “Population Healthy Nuclei (%)” value [6] was 86.82% and 64.54% and the “Population Hoechst High Intensity Objects (%)” value [6] was 0%. The “Population Membrane Permeable-Phenotype (%)” value [6] was 5.34% and 3.3%, the “Population Mitochondria Different-Phenotype (%)” value [6] was 17.59% and 12.09% and the “Population Mitotic Cells (%)” value [6] was 86.36% and 93.75%. The “Population Normal (%)” value [6] was 100%.
`CCC(=O)N1CCN(c2ccc(-n3c(=O)ccc4cnc5ccc(-c6cnc7ccccc7c6)cc5c43)cc2C(F)(F)F)CC1` [TORIN1] was tested, and the “Population Apoptotic (%)” value [2] was 71% and 51%, the “Population Healthy Nuclei (%)” value [2] was 76% and the “Population Hoechst High Intensity Objects (%)” value [2] was 7%. The “Population Membrane Permeable-Phenotype (%)” value [2] was 0%, the “Population Mitochondria Different-Phenotype (%)” value [2] was 78% and 87% and the “Population Mitotic Cells (%)” value [2] was 48%. For the same compound, the “Population Normal (%)” value [2] was 88% and 92%, the “Population Tubulin-Different-Phenotype (%)” value [2] was 37% and the “Total Cell Count” value [2] was 373 and 266. The “Population Apoptotic (%)” value [4] was 44%, the “Population Healthy Nuclei (%)” value [4] was 75% and the “Population Membrane Permeable-Phenotype (%)” value [4] was 0%. For the same compound, the “Population Mitochondria Different-Phenotype (%)” value [4] was 75% and 82%, the “Population Mitotic Cells (%)” value [4] was 46% and 55% and the “Population Normal (%)” value [4] was 86% and 77%. The “Population Tubulin-Different-Phenotype (%)” value [4] was 43% and 33%, the “Total Cell Count” value [4] was 337 and 225 and the “Population Apoptotic (%)” value [6] was 56% and 68%. For the same compound, the “Population Healthy Nuclei (%)” value [6] was 70% and 56%, the “Population Membrane Permeable-Phenotype (%)” value [6] was 0% and the “Population Mitochondria Different-Phenotype (%)” value [6] was 77% and 80%. The “Population Mitotic Cells (%)” value [6] was 43%, the “Population Normal (%)” value [6] was 73% and 38% and the “Population Tubulin-Different-Phenotype (%)” value [6] was 47% and 37%. The “Total Cell Count” value [6] was 292 and 235.
